Source: ChEMBL document CHEMBL1142700, “Nonpolar and short side chain groups at C-11beta of estradiol result in antiestrogens” (J Med Chem, 2005)

Tests used:
[1] = target: Estrogen receptor beta (Homo sapiens) (UniProt Q92731); experiment: Inhibition of [3H]E2 binding to human Estrogen receptor-beta ligand binding domain (LBD) expressed in Escherichia coli lysates
Procedure, shortened: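 Human ERβ LBD (M214-Q530) in E. coli lysates; overnight room-temperature competition with [3H]E2, charcoal separation of bound from free. RBA relative to E2 from EC50 ratio × 100, at least three duplicate experiments.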

[2] = test system: Ishikawa; experiment: Inhibitory constant against stimulation of alkaline phosphatase activity in Ishikawa cells; format: functional, cell-based, Homo sapiens
[3] = target: Estrogen receptor (Rattus norvegicus) (UniProt P06211+Q62986); experiment: Relative binding affinity for estrogen receptor of rat uterine cytosol; format: protein assay
Procedure, shortened: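 Cytosol from uteri of Sprague-Dawley rats taken 24 h after castration, homogenized in TEGDMo buffer (pH 7.4), spun at 105 000g. Incubated on ice overnight with 1 nM [3H]E2 and competitor at 10^-12 to 10^-6 M. Dextran-coated charcoal separation, counting. RBA = EC50 E2 / EC50 analogue × 100, at least three duplicate experiments.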

[4] = target: T1, Estrogen receptor (Homo sapiens) (UniProt P03372); experiment: Inhibition of [3H]E2 binding to human Estrogen receptor-alpha ligand binding domain (LBD) expressed in Escherichia coli lysates
T1 sequence (whole entry): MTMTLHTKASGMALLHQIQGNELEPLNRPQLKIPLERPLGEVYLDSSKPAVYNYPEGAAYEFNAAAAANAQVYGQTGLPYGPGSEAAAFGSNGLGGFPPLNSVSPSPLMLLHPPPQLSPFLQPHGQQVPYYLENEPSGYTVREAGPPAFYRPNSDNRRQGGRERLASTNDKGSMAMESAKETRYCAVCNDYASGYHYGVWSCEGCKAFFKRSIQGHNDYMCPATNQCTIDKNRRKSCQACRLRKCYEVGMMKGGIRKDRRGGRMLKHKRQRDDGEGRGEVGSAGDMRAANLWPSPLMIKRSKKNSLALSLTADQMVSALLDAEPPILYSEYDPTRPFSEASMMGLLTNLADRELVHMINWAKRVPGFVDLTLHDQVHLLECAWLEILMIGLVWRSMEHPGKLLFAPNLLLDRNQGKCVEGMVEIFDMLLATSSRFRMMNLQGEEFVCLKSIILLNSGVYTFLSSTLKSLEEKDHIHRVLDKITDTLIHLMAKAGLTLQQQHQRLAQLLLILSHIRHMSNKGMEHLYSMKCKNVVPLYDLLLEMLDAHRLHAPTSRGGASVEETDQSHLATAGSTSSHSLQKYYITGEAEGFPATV
Procedure, shortened: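 Human ERα LBD (M250-V595) expressed in E. coli lysates, competed against [3H]E2 overnight at room temperature. Bound separated by dextran-coated charcoal. RBA = EC50 of E2 / EC50 of analogue × 100, from at least three experiments in duplicate.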

[5] = test system: Ishikawa; experiment: Inhibitory constant against stimulation of alkaline phosphatase activity in Ishikawa cells; weak mixed agonist/antagonist; format: functional, cell-based, Homo sapiens
[6] = test system: Ishikawa; experiment: Inhibitory constant against stimulation of alkaline phosphatase activity in Ishikawa cells; not active; format: functional, cell-based, Homo sapiens
[7] = test system: Ishikawa; experiment: Estrogenic potency measured as stimulation of alkaline phosphatase activity relative to E2 in human endometrialadenocarcinoma cells (Ishikawa); format: functional
Procedure, shortened: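 Ishikawa human endometrial adenocarcinoma cells grown in phenol red-free medium with charcoal-stripped bovine serum and steroid over at least 6 orders of magnitude for 3 days. Cells washed, freeze-thawed, then given 5 mM p-nitrophenyl phosphate at pH 9.8, with kinetic reading of p-nitrophenol at 405 nm. At least three experiments in duplicate; EC50 by curve fitting.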

[8] = test system: Ishikawa; experiment: Inhibitory constant against stimulation of alkaline phosphatase activity in Ishikawa cells; (agonist); format: functional, cell-based, Homo sapiens
[9] = test system: Ishikawa; experiment: Relative stimulatory activity in Ishikawa cells with respect to E2; format: functional, Homo sapiens
Procedure, shortened: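 Ishikawa alkaline phosphatase induction: phenol red-free medium, charcoal-stripped bovine serum, 3-day exposure to steroid across at least 6 log units. Read kinetically at 405 nm with 5 mM p-nitrophenyl phosphate, pH 9.8. RSA = (1/EC50 analogue) / (1/EC50 E2) × 100, fitted in at least three duplicate experiments.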

[10] = test system: Ishikawa; experiment: Inhibitory constant against stimulation of alkaline phosphatase activity in Ishikawa cells; mixed agonist/antagonist moderate activity; format: functional, cell-based, Homo sapiens
[11] = test system: Ishikawa; experiment: Inhibitory constant against stimulation of alkaline phosphatase activity in Ishikawa cells; ag./ant. is mixed agonist/antagonist; format: functional, cell-based, Homo sapiens
[12] = test system: Ishikawa; experiment: Inhibitory constant against stimulation of alkaline phosphatase activity in Ishikawa cells; na is not active; format: functional, cell-based, Homo sapiens
[13] = test system: Ishikawa; experiment: Inhibitory constant of the compound against stimulationofalkaline phosphatase activity inIshikawa cells; weak mixed agonist/antagonist; format: functional, cell-based, Homo sapiens

Sequence of Estrogen receptor beta (Homo sapiens) (Q92731 whole entry, the tested form may be a part): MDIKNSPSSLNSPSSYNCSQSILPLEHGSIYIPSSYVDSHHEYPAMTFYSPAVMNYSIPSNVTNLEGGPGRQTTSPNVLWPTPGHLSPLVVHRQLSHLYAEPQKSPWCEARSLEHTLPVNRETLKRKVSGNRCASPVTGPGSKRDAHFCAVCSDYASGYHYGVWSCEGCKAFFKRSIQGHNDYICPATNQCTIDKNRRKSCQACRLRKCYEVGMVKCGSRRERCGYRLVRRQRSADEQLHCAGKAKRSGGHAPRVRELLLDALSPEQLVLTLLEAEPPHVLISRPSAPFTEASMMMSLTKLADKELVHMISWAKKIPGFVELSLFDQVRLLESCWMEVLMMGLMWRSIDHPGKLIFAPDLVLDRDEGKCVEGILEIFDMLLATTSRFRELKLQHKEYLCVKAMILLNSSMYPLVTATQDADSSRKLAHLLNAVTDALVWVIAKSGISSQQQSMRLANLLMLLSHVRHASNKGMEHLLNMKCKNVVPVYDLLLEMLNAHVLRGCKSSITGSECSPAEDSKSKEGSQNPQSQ

| RBA [1] [%] | RBA [3] [%] | RBA [4] [%] | SMILES | Ki [2] [nM] | further results |
| --- | --- | --- | --- | --- | --- |
| 32 | 15 | 45 | CC(C)OCC[C@H]1C[C@]2(C)[C@@H](O)CC[C@H]2C2CCc3cc(O)ccc3[C@H]21 (single isomer, unassigned) | 0.4 | – |
| 34 | 16 | 112 | C[C@]12C[C@H](CCOCCF)[C@@H]3c4ccc(O)cc4CCC3[C@@H]1CC[C@@H]2O (single isomer, unassigned) | 55 | – |
| 93 | 114 | 220 | CC(C)OCCC[C@H]1C[C@]2(C)[C@@H](O)CC[C@H]2[C@@H]2CCc3cc(O)ccc3[C@@H]12 | 0.2 | – |
| 268 | 44 | 102 | CCCCOC[C@H]1C[C@]2(C)[C@@H](O)CC[C@H]2[C@@H]2CCc3cc(O)ccc3[C@@H]12 | 0.1 | – |
| 240 | 20 | 114 | COC[C@H]1C[C@]2(C)C(O)CC[C@H]2[C@@H]2CCc3cc(O)ccc3[C@@H]12 (some centres undefined) | – | Relative stimulatory activity [7]: 125%; Ki [8]: Agonist |
| 82 | 81 | 128 | CC(C)(C)OCCC[C@H]1C[C@]2(C)[C@@H](O)CC[C@H]2[C@@H]2CCc3cc(O)ccc3[C@@H]12 | 0.09 | – |
| 140 | 47 | 96 | C[C@]12C[C@H](CCCOCCF)[C@@H]3c4ccc(O)cc4CC[C@H]3[C@@H]1CC[C@@H]2O | 1.1 | – |
| 75 | 48 | 87 | CCOCCC[C@H]1C[C@]2(C)[C@@H](O)CC[C@H]2[C@@H]2CCc3cc(O)ccc3[C@@H]12 | 0.3 | – |
| 90 | 25 | 67 | COCC[C@H]1C[C@]2(C)[C@@H](O)CC[C@H]2C2CCc3cc(O)ccc3[C@H]21 (single isomer, unassigned) | – | Ki [10]: Partial agonist |
| 125 | 43 | 146 | CCCOC[C@H]1C[C@]2(C)[C@@H](O)CC[C@H]2[C@@H]2CCc3cc(O)ccc3[C@@H]12 | 0.3 | – |
| – | 10 | – | CC(C)(C)COC(=O)C[C@H]1C[C@]2(C)[C@@H](O)CC[C@H]2C2CCc3cc(O)ccc3[C@H]21 (single isomer, unassigned) | 5.2 | – |
| 111 | 34 | 159 | COCCC[C@H]1C[C@]2(C)[C@@H](O)CC[C@H]2[C@@H]2CCc3cc(O)ccc3[C@@H]12 | 0.3 | – |
| 40 | 31 | 49 | CCOCC[C@H]1C[C@]2(C)[C@@H](O)CC[C@H]2C2CCc3cc(O)ccc3[C@H]21 (single isomer, unassigned) | 0.3 | – |
| 88 | 65 | 54 | CCCOCC[C@H]1C[C@]2(C)[C@@H](O)CC[C@H]2C2CCc3cc(O)ccc3[C@H]21 (single isomer, unassigned) | 0.3 | – |
| 2 | 2.3 | 5 | CC(C)(C)OCC[C@H]1C[C@]2(C)[C@@H](O)CC[C@H]2C2CCc3cc(O)ccc3[C@H]21 (single isomer, unassigned) | 20 | – |

The next lines start with the compound.

| SMILES | RBA [1] [%] | RBA [3] [%] | RBA [4] [%] | Ki [2] [nM] | further results |
| --- | --- | --- | --- | --- | --- |
| CCNC(=O)CC[C@H]1C[C@]2(C)[C@@H](O)CC[C@H]2[C@@H]2CCc3cc(O)ccc3[C@@H]12 | – | 3.7 | – | – | Ki [5]: Partial agonist |
| CCOC(=S)C[C@H]1C[C@]2(C)[C@@H](O)CC[C@H]2C2CCc3cc(O)ccc3[C@H]21 (single isomer, unassigned) | – | 10 | – | 2.7 | – |
| CC(=O)CC[C@H]1C[C@]2(C)[C@@H](O)CC[C@H]2[C@@H]2CCc3cc(O)ccc3[C@@H]12 | – | 1 | – | – | Ki [6]: Not Active |
| CCCOC(=O)C[C@H]1C[C@]2(C)[C@@H](O)CC[C@H]2C2CCc3cc(O)ccc3[C@H]21 (single isomer, unassigned) | – | 38 | – | 1 | – |
| CCCC(=O)CC[C@H]1C[C@]2(C)[C@@H](O)CC[C@H]2[C@@H]2CCc3cc(O)ccc3[C@@H]12 | – | 7.7 | – | 13 | – |
| CCC(=O)C[C@H]1C[C@]2(C)[C@@H](O)CC[C@H]2C2CCc3cc(O)ccc3[C@H]21 (single isomer, unassigned) | – | 18 | – | – | Ki [5]: Partial agonist; Stimulatory activity [9]: 1.9% |
| CCCC(=O)C[C@H]1C[C@]2(C)[C@@H](O)CC[C@H]2C2CCc3cc(O)ccc3[C@H]21 (single isomer, unassigned) | – | 13 | – | 3.1 | – |
| CC(C)OC(=O)C[C@H]1C[C@]2(C)[C@@H](O)CC[C@H]2C2CCc3cc(O)ccc3[C@H]21 (single isomer, unassigned) | – | 17 | – | 2.1 | – |
| CCOC[C@H]1C[C@]2(C)[C@@H](O)CC[C@H]2[C@@H]2CCc3cc(O)ccc3[C@@H]12 | 73 | 28 | 70 | – | Ki [11]: Partial agonist |
| C[C@]12C[C@H](COCCF)[C@@H]3c4ccc(O)cc4CC[C@H]3[C@@H]1CC[C@@H]2O | 35 | 10 | 27 | – | Ki [5]: Partial agonist |
| CCC(=O)CC[C@H]1C[C@]2(C)[C@@H](O)CC[C@H]2[C@@H]2CCc3cc(O)ccc3[C@@H]12 | – | 3.7 | – | 16 | – |
| CCCCO[C@H]1C[C@]2(C)[C@@H](O)CC[C@H]2[C@@H]2CCc3cc(O)ccc3[C@H]21 | 21 | 2.1 | 7.5 | – | Ki [12]: Not Active |
| CNC(=O)CC[C@H]1C[C@]2(C)[C@@H](O)CC[C@H]2[C@@H]2CCc3cc(O)ccc3[C@@H]12 | – | 0.6 | – | – | Ki [5]: Partial agonist |
| CCNC(=O)C[C@H]1C[C@]2(C)[C@@H](O)CC[C@H]2C2CCc3cc(O)ccc3[C@H]21 (single isomer, unassigned) | – | 0.1 | – | – | Ki [13]: Partial agonist |
